The test system of experiment [1] is Staphylococcus aureus. Put plainly: Antimicrobial activity against Staphylococcus aureus CB1430 harboring rpoB H481Y, parE E474K and gyrA S84L mutant genes selected after 0.18 ug/ml drug exposure by broth microdilution method. In kind it is functional. Summed up:
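CLSI broth microdilution MIC in cation-adjusted Mueller-Hinton (MHII) broth with 0.002% (vol/vol) polysorbate 80. Single-step mutants were selected on agar […], purified by drug-free passage, their phenotype re-verified, and resistance loci sequenced.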
Background: Dilution methods test growth across graded concentrations, often in twofold steps.

Experiment [2] has as its system Staphylococcus aureus. Put plainly: Antimicrobial activity against Staphylococcus aureus CB1419 harboring rpoB H481Y and gyrA G572D mutant genes selected after 0.1 ug/ml drug exposure by broth microdilution method.
Experiment [3] relates to Staphylococcus aureus. Put plainly: Inhibition of DNA synthesis in Staphylococcus aureus CB190 assessed as decrease in [methyl-3H]thymidine incorporation at 0.5 ug/ml. The experiment is classed as functional, organism-based. A general note: Incorporation of labelled thymidine or its analogues reports DNA synthesis.
Experiment [4] has as its system Staphylococcus aureus. Put plainly: Antimicrobial activity against Staphylococcus aureus CB1954 harboring rpoB H481Y, gyrA S84L, K809 deficient gyrA, parC S80F, parC A523D mutant genes selected after CBR-2092 exposure for 7 days by broth microdilution method. Conditions: CB1954, 168 h. In kind it is functional. The gist of the method: (§1)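 CLSI broth microdilution MIC in cation-adjusted Mueller-Hinton (MHII) broth supplemented with 0.002% (vol/vol) polysorbate 80, included to limit compound loss to plastic surfaces.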

Experiment [5] has as its system Staphylococcus aureus. Put plainly: Antimicrobial activity against Staphylococcus aureus CB1883 harboring rpoB R484H mutant gene, L520 deficient gyrA gene, gyrA S84L mutant gene and R236 duplicated par C gene by broth microdilution method. The experiment is classed as functional. Summed up:
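CLSI broth microdilution MIC in MHII broth with 0.002% (vol/vol) polysorbate 80. Isolates came from daily stepwise broth passage at sub-MIC drug (MHII without polysorbate 80, 10^6 CFU/ml inoculum, 20–24 h shaking at 37°C), were purified drug-free, and were sequenced at target loci.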

The test system of experiment [6] is Staphylococcus aureus. Put plainly: Antimicrobial activity against Staphylococcus aureus CB814 harboring […] and parC S80F mutant genes by agar dilution method. In kind it is functional. Summed up: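 CLSI agar dilution MIC with cation-adjusted Mueller-Hinton (MHII) agar as the base medium.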
Experiment [7] deals with Staphylococcus aureus. Put plainly: Antimicrobial activity against Staphylococcus aureus CB370 harboring rpoB H481Y mutant gene by broth microdilution method. The experiment is classed as functional. The gist of the method:
as §1

The values that follow come from ChEMBL document CHEMBL1275434, “In vitro evaluation of CBR-2092, a novel rifamycin-quinolone hybrid antibiotic: studies of the mode of action in Staphylococcus aureus” (Antimicrob Agents Chemother, 2008).

A word on the MIC: it is the lowest concentration that inhibits growth of the organism.

Structures are written as SMILES. ≈ marks a conversion by molar mass, not a printed value. Calls of active or inactive are those of the source. The rule behind the calls is not given here.

Take `CO[C@H]1/C=C/O[C@@]2(C)Oc3c(C)c(O)c4c(O)c(c(/C=N/N5CCC(N(C)C6([C@@H]7CCN(c8c(F)cn9c(=O)c(C(=O)O)cc(C%10CC%10)c9c8C)C7)CC6)CC5)c(O)c4c3C2=O)NC(=O)/C(C)=C\C=C\[C@H](C)[C@H](O)[C@@H](C)[C@@H](O)[C@@H](C)[C@H](OC(C)=O)[C@@H]1C`: the MIC in experiment [1] stood at 16 µg/mL (≈ 13.3 µM); in experiment [2], 1 µg/mL (≈ 0.83 µM); in experiment [4], 16 µg/mL (≈ 13.3 µM); in experiment [5], 8 µg/mL (≈ 6.64 µM); in experiment [6], 0.06 µg/mL (≈ 0.0498 µM); in experiment [7], 0.12 µg/mL (≈ 0.0996 µM). In addition, the outcome in experiment [3] was Active.
